Compounds with a hit are over-represented: about 3.7% of the library has one in this group of screens.
NPY Y1 blocker: NPY-Y1 (human) receptor antagonism; HEK293-CNG Y1 cells, membrane potential fluorescence; NPY at EC95, then isoproterenol; inhibition, % at 3.6 µM; actives 1% (n = 200,000); AID 1040;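 active = inhibition above the campaign mean inhibition of all tested compounds plus 3 SD, cut at about 20% in these data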
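Material: Y1- and CNG-channel-expressing HEK293 cells / Probe or stimulus: NPY 25 nM then isoproterenol 1 µM plus Ro 20-1724 25 µM / Doses: 3.6 µM single dose, DMSO 0.4% / Schedule: compound incubation 1 h at room temperature, readout 45 min post-stimulation / Signal: membrane potential fluorescence / Benchmarks: isoproterenol-only wells as full block versus NPY-plus-isoproterenol wells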
NPY-Y2 PAM-ag: potentiators or agonists of human neuropeptide Y receptor Y2. actives 0.45% (n = 220,000). cells expressing NPY-Y2, potentiator/agonist read-out. activation, % at 3.6 µM. AID 1359; in the data active = activation above about 27%;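 note: cells stimulated with NPY near EC25 plus isoproterenol at EC100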
Target sequence (P49146 whole entry, looked up): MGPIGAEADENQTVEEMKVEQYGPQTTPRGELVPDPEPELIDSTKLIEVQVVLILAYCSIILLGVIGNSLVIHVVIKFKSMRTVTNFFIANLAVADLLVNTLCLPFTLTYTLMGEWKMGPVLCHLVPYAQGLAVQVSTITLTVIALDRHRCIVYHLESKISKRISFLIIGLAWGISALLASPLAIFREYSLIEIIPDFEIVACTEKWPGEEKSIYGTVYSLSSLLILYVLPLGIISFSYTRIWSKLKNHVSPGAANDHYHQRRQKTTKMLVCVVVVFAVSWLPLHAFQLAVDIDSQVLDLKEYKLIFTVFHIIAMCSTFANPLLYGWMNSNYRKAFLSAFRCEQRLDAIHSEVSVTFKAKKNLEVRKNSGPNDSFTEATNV
NPY Y2 blocker: antagonists of human neuropeptide Y receptor Y2; P49146; NPY-Y2 expressing cells, antagonist mode; AID 793; actives 0.99% (n = 140,000); inhibition, % at 2.7 µM; in the data active = inhibition above about 17%
Furin inh: human furin inhibition. P09958. AID 463115. actives 0.061% (n = 220,000). purified furin, fluorogenic substrate cleavage. inhibition, % at 20 µM or 30 µM; in the data active = inhibition above about 25%
NPY1 pot ag: potentiates or activates human NPY-Y1 receptor. P25929. NPY-Y1 expressing cells, potentiator/agonist activation. activation, % at 3.6 µM. actives 0.37% (n = 220,000). AID 1304; in the data active = activation above about 33%, passing the limit was not always enough;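 note: cells stimulated with NPY at EC10 then isoproterenol at EC100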
KCC2 mod: modulates chloride dependent transport by human KCC2 | KCC2 cells, thallium flux FluoZin-2 fluorescence | B-score of Tl+ flux slope (higher = more flux/activation; lower = inhibition) at 10 µM | actives 2.2% (n = 190,000) | AID 1456;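 active = thallium flux slope and its plate-corrected score both differing from the plate sample mean at a set confidence after two filtering rounds, in either direction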;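 note: slope of fluorescence scaled to starting intensity during 10 to 20 s after thallium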
KCC2 secondary: KCC2 (human) modulation, secondary assay; normalised thallium flux (F/F0 slope) at 10 µM; actives 15% (n = 3,700); HEK293-KCC2, thallium flux, FluoZin2 fluorescence; hits give high values; shares compounds with KCC2 mod; AID 1713;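 active = thallium flux slope above the same plate's solvent-only control mean plus 3 SD; inconclusive = the two replicate wells disagree; inactive = no significant difference from solvent-only control wells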
KCC2 bumet counter: bumetanide-insensitive thallium flux in KCC2 cells with ouabain, counter-screen; HEK293-KCC2 + bumetanide/ouabain, thallium flux FluoZin2; hits give high values; normalized thallium flux at 10 µM; AID 1714; shares compounds with KCC2 mod; actives 49% (n = 3,700);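 active = thallium entry rate above the same plate's blocked-transporter control wells by more than 3 SD; inconclusive = the two repeat wells disagree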;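 note: raw slope of fluorescence over initial fluorescence between 10 and 20 s after thallium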
KCC2 secondary2: confirmation of human KCC2 transport modulators | HEK293-KCC2, thallium flux FluoZin2 fluorescence; actives lie on both sides; F/F0 rise rate, 10–20 s post-thallium | normalized thallium flux at 10 µM | shares compounds with KCC2 mod | actives 23% (n = 3,700) | AID 1715;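 active = thallium flux slope more than 3 SD above or below the plate's solvent-only control mean, mostly below; inconclusive = the two repeat wells disagreed; inactive = no significant shift from solvent-only controls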
HEK counter1: counter-screen for KCC2 modulators: effect in parental HEK293 cells; shares compounds with KCC2 mod; thallium flux FluoZin2, ouabain; baseline-ratio fluorescence slope, 10–20 s after thallium; thallium flux rate (normalised fluorescence) at 10 µM; actives 46% (n = 3,700);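 active = thallium flux rate significantly above the same plate's solvent-only control wells, beyond their mean plus 3 SD; inconclusive = the two replicate wells gave conflicting results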
KCC2 retest ouab: KCC2 (human) modulation, ouabain retest. shares compounds with KCC2 mod. HEK293-KCC2, thallium flux FluoZin2 fluorescence; bidirectional: low = inhibitor, high = activator. raw Tl+ flux slope (below DMSO = inhibition, above = activation) at 10 µM. actives 48% (n = 3,700). AID 1717;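 active = thallium flux slope beyond 3 SD from same-plate DMSO control mean in most replicates, usually higher, sometimes lower; inconclusive = repeat tests gave conflicting results; inactive = no significant difference from controls in most replicates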;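 note: slope of initial-normalized fluorescence between seconds 10 and 20 after thallium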
HEK counter2: acts in parental HEK cells, second KCC2 counter-screen; AID 1718; actives 33% (n = 3,700); HEK293 parental, thallium flux FluoZin-2 fluorescence slope; shares compounds with KCC2 mod; thallium flux slope at 10 µM;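 active = thallium flux slope above the same plate's solvent-control mean plus 3 SD in both duplicate wells; inconclusive = duplicate wells that disagreed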;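 note: run without ouabain in cells lacking the KCC2 cotransporter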
Numbers stand for hits; 0 = inactive; ? = inconclusive; - = not tested or not shown.

SMILES | NPY Y1 blocker | NPY-Y2 PAM-ag | NPY Y2 blocker | Furin inh | NPY1 pot ag | KCC2 mod | KCC2 secondary | KCC2 bumet counter | KCC2 secondary2 | HEK counter1 | KCC2 retest ouab | HEK counter2
CC1CCCC2(C1)NC(=S)N(c1ccccc1)N2 (stereo unspecified) | 0 | 0 | 0 | 0 | 0 | 0 | - | - | - | - | - | -
COc1ccc(-c2n[nH]c(=S)n2-c2cc(OC)ccc2OC)cc1 | - | 0 | - | 0 | 0 | - | - | - | - | - | - | -
C(=N\NC1=Nc2cccc3cccc1c23)/c1ccccn1 | 0 | 0 | - | 0 | 0 | -4.4 | ? | 0 | 0 | 0 | 0.016 | 0
Cc1nn(-c2ccccc2)c(Cl)c1/C=C1\SC(=S)NC1=O | 0 | 0 | 0 | 0 | 0 | 35.1 | 0.0367 | 0.156 | 0 | 0.0634 | 0.0673 | 0.0267
O=C(NNC(=O)C12CC3CC(CC(C3)C1)C2)c1ccccn1 | - | 0 | - | 0 | 0 | 22.2 | 0 | 0.0411 | 0.0439 | 0.0275 | 0.0416 | 0.0297
CCc1ccc(N2C(=O)C3C4CCC(C4=C(C)C)C3C2=O)cc1 (stereo unspecified) | 0 | 0 | 0 | 0 | 0 | 0 | - | - | - | - | - | -
Nc1ccc2c(c1)N1CCN=C1S2 | 0 | 0 | 0 | 0 | 0 | - | - | - | - | - | - | -
CCn1cc(/C=N\NC(=O)C2(C)CC2(Cl)Cl)c(C)n1 (stereo unspecified) | 0 | 0 | 0 | 0 | 0 | 0 | - | - | - | - | - | -
Cc1noc(/C=C/c2ccco2)c1S(=O)(=O)N1CCC(C(=O)N2CCc3ccccc3C2)CC1 | 0 | 0 | 0 | 0 | 0 | 0 | 0 | 0 | 0.026 | 0 | ? | 0
CCCCCc1nnc(NC(=O)Cn2cnc3ccccc3c2=O)s1 | 0 | 0 | 0 | 0 | 0 | 0 | - | - | - | - | - | -
COCCN1C(=O)/C(=C/c2cc3c(cc2Br)OCO3)NC1=S | 0 | 0 | - | 0 | 0 | 21 | 0 | 0.047 | 0.041 | 0.035 | 0.041 | 0.033
COC(=O)CCCC1=CC2=C(c3ccccc3)C(=O)C(C)(OC(=O)C3CCCC3)C(=O)C2=CN1Cc1ccc2c(c1)OCO2 (stereo unspecified) | - | - | - | 0 | - | 0 | - | - | - | - | - | -
Cc1ccccc1OCC(=O)NC(=S)Nc1ccc2c3c(cccc13)CC2 | 0 | 0 | 0 | 0 | 0 | 0 | - | - | - | - | - | -
CCOc1ccc(Nc2nc(Cc3nnc(SCC(=O)O)o3)cs2)cc1 | 0 | 0 | 0 | 0 | 0 | - | 0 | 0 | 0 | 0 | 0.015 | 0
Cc1cc(NC(=O)COC(=O)C(Nc2ccc(C(F)(F)F)cc2Cl)C(C)C)no1 (stereo unspecified) | 0 | 0 | 0 | 0 | 0 | -7.2 | 0 | 0 | 0 | 0 | 0 | 0
O=S(=O)(Nc1cccc2ncccc12)c1cccs1 | 0 | 0 | 0 | 0 | 0 | 28.5 | 0.0248 | 0.0693 | 0.037 | 0.0272 | 0.0479 | 0.0186
CCOC(=S)N/C(=N\S(=O)(=O)c1ccc(C)cc1)c1ccccc1 | 0 | 0 | 0 | 0 | 0 | - | ? | 0.0146 | 0 | ? | 0.0278 | 0
c1ccc(CSc2ncnc3c2cnn3Cc2ccccc2)cc1 | 0 | 0 | 0 | 0 | 0 | 0 | - | - | - | - | - | -
COC(=O)c1c(NC(=S)Nc2ccccc2Cl)sc(C)c1C | 0 | 0 | 0 | 0 | 0 | 6.3 | 0.013 | 0.022 | 0 | 0.014 | ? | 0.012
CCOc1cccc(C(=O)NC(=S)Nc2cccc(C)c2)c1 | 0 | 0 | 0 | 0 | 0 | 6.4 | 0 | 0.011 | 0 | 0.012 | ? | 0.015
CCOC(=O)N1CCN(C(=O)CS(=O)(=O)c2cn(Cc3ccccc3Cl)c3ccccc23)CC1 | 0 | 0 | 0 | 0 | 0 | 0 | - | - | - | - | - | -

Screening data deposited in PubChem BioAssay by several laboratories.
